Results: ChEMBL document CHEMBL1123166, “Design and synthesis of 2-(arylamino)-4(3H)-quinazolinones as novel inhibitors of rat lens aldose reductase” (J Med Chem, 1986)

Assays:
[1] = target: Aldo-keto reductase family 1 member B1 (Rattus norvegicus, UniProt P07943); experiment: Compound was tested for its ability to inhibit crude aldose reductase obtained from rat lens
[2] = target: Aldo-keto reductase family 1 member B1 (Rattus norvegicus) (UniProt P07943); experiment: Compound was tested for its ability to inhibit crude aldose reductase obtained from rat lens at 100 uM concentration
Method in brief: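 Crude enzyme prepared from rat lens. Reaction at pH 6.2 in 0.1 M phosphate buffer with 0.104 mM NADPH and 1.5 mM DL-glyceraldehyde as substrate. NADPH consumption followed at 340 nm against a blank lacking substrate. Percent inhibition from rate versus substrate-only control. IC50 from linear regression of log dose-response using at least three concentrations, three replicates each, for compounds exceeding 50% inhibition at 100 μM.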

Row | Compound | IC50 [1] | inhibition [2]
1 | O=C(O)c1ccc(Nc2nc3ccccc3c(=O)[nH]2)cc1 | 50 µM | 
2 | COc1cc2nc(Nc3ccccc3)nc(O)c2cc1OC |  | 17.4%
3 | Oc1nc(NCc2ccccc2)nc2ccccc12 |  | 3.9%
4 | Oc1nc(Nc2ccccc2)nc2ccccc12 |  | 5.9%
5 | COc1cc2nc(NCc3ccccc3)nc(O)c2cc1OC |  | 22.4%
6 | COc1cc2nc(Nc3ccc(C(=O)O)cc3)[nH]c(=O)c2cc1OC | 34 µM | 
7 | O=S(=O)(O)c1ccc(Nc2nc(O)c3ccccc3n2)cc1 |  | 42.6%
8 | O=c1[nH]c(Nc2ccc(O)cc2)nc2ccccc12 | 75 µM | 
9 | Cc1nc2ccccc2c(=O)n1-c1ccc(C(=O)O)cc1 | 214 µM | 
10 | O=C(O)c1ccc(Nc2nc3ccccc3c(=O)[nH]2)cc1O | 57 µM | 
